This is a sample that favours compounds with a hit; in the whole collection about 2.3% have one here.
TRPC4 block = inhibitors of mouse TRPC4 channel, primary screen, Fluo4 calcium, HEK293 TRPC4beta/mu-opioid cells | Short transient receptor potential channel 4 (Mus musculus), Q9QUQ5 | DAMGO-evoked Fluo4 calcium flux; hits give low values | B-score at 10 µM | actives 0.39% (n = 300,000) | AID 2247, 2010;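 active = B-score over 3 SD under the library average, no early fluorescence shift, positive overall ratio signal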
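Material: HEK293 cells with stable TRPC4beta plus mu-opioid receptor expression / Probe or stimulus: DAMGO in two steps, submaximal then maximal / Compound: single concentration per test compound / Technique: kinetic Fluo4 fluorescence imaging of calcium influx / Read-out: per-well B score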
TRPC4 PAM = positive allosteric modulators of TRPC4, primary screen, cell-based, mouse TRPC4beta, HEK293 mu-opioid, Fluo-4 calcium; Short transient receptor potential channel 4 (Mus musculus), Q9QUQ5; actives 0.42% (n = 310,000); DAMGO EC20, Fluo-4 Ca2+ flux; hits give high values; B-score at 10 µM;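 active = B-score of calcium response area above 5 SD of library B-scores, with initial fluorescence ratio within 5 SD of library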;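 also: B-score of integrated fluorescence ratio over time as area under calcium response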
TRPC6 inh = mouse TRPC6 channel inhibitors, primary screen, cell-based, HEK293, membrane potential dye. Short transient receptor potential channel 6 (Mus musculus), Q61143. ACh-evoked depolarization; hits give low values. B-score at 10 µM. actives 1.1% (n = 310,000). AID 2553, 2010;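 active = B-score under library mean minus 3 SD, initial fluorescence not abnormally high, positive integrated signal ratio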;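 also: B-score derived from integrated fluorescence ratio over the kinetic read; more negative B-score means stronger inhibition of depolarization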
Target sequence (Q61143 whole entry, looked up): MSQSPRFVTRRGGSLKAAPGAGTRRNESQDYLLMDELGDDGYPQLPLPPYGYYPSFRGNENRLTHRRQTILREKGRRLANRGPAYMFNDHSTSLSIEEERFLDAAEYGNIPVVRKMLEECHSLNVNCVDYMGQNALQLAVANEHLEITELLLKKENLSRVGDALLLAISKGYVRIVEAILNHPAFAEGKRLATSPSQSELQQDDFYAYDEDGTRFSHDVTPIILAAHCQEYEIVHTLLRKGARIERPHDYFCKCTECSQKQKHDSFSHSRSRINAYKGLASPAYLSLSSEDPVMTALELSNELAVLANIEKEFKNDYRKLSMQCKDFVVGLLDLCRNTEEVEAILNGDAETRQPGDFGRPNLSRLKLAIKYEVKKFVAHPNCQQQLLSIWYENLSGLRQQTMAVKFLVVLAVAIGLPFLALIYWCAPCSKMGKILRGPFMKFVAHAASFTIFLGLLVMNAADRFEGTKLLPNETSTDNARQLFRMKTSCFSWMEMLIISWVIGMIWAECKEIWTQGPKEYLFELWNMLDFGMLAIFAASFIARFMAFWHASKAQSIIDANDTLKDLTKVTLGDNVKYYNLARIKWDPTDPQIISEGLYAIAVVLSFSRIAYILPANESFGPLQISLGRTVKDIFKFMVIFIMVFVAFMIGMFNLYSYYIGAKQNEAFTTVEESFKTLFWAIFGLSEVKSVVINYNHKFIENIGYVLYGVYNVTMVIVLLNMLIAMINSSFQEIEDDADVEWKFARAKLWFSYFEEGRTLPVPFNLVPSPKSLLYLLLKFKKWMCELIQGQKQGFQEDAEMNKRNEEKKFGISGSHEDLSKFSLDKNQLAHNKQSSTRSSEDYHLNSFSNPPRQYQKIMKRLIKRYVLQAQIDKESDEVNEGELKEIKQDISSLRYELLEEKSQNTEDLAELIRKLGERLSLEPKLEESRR
TRPC6 activator = mouse TRPC6 channel activators, primary screen, cell-based, HEK293, membrane potential dye; B-score at 10 µM; actives 0.13% (n = 310,000); HEK293-TRPC6 membrane potential dye fluorescence; hits give high values; AID 2550, 2010;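 active = B-score of the integrated fluorescence ratio above library mean plus 3 SD, and starting fluorescence ratio within library mean plus 5 SD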;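 also: higher score means more depolarization so channel activation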
TRPC4 agonist = activators of mouse TRPC4 channel, primary screen, Fluo4 calcium, HEK293 TRPC4beta/mu-opioid cells; Short transient receptor potential channel 4 (Mus musculus), Q9QUQ5; Fluo4 calcium fluorescence; hits give high values; B-score at 10 µM; actives 0.49% (n = 310,000);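 active = B-score above 5 SD of library B-scores, and initial fluorescence ratio not above library mean plus 5 SD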;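 also: positive B-score marks a calcium rise read as TRPC4 activation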
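Assay system: HEK293 stable line with TRPC4beta plus mu-opioid receptor. Times: dye 45 min RT, read 110 s. Measured by: kinetic Fluo4 calcium fluorescence. Measure: B score of integrated ratio. Controls: assay buffer as low control, maximal DAMGO as high control.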
TRPC4 spec 2 = mouse TRPC4 off-target activity of TRPC6 inhibitors, second screen. inhibition, % at 10 µM. actives 42% (n = 920). HEK293 TRPC4/MOR, membrane potential dye fluorescence; channel activated by saturating DAMGO dose. shares compounds with TRPC6 inh;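 active = compounds whose fluorescence signal differed from control wells by over 3 SD, either direction, in both duplicate plates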
TRPC4 spec = mouse TRPC4 modulation by TRPC6 hits, confirmation, selectivity assay for TRPC6 inhibitor project, cell-based, HEK293 TRPC4/mu-opioid, membrane potential dye. shares compounds with TRPC6 inh. membrane potential fluorescence. activity change, negative = inhibition, % at 10 µM. actives 61% (n = 920). AID 2777, 2010;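 active = rise or fall in signal beyond 3 SD of buffer-only wells in both replicate plates, either sign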;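 also: integrated kinetic ratio of fluorescence range over baseline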
HEK293 MPD ctr 2-1 = nonspecific membrane potential effects, parental HEK293, confirmation, counter-screen for TRPC6 inhibitor project, cell-based, second counter screen. shares compounds with TRPC6 inh. signal change vs control, % at 10 µM. parental HEK293 membrane potential dye fluorescence; maximal acetylcholine challenge after compound addition. actives 31% (n = 920);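 active = membrane potential signal moving either way by over 3 SD of the maximum-effect control, in both duplicate plates, meaning non-specific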
HEK293 MPD ctr-1 = membrane potential modulation in parental HEK293, confirmation, counter-screen for TRPC6 inhibitor project, cell-based. actives 60% (n = 920). membrane potential signal change, % at 10 µM. shares compounds with TRPC6 inh. parental HEK293 membrane potential dye fluorescence. AID 2780, 2010;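 active = membrane potential signal shifting up or down by more than 3 SD of buffer-only wells, on both duplicate plates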
HEK293 MPD ctr-2 = parental HEK293 membrane potential modulation, confirmation, counter-screen for TRPC6 modulator project, cell-based; shares compounds with TRPC6 inh; membrane potential dye fluorescence; membrane potential signal change, % at 10 µM; actives 51% (n = 2,400);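 active = membrane potential signal moves up or down beyond 5 SD from buffer-only wells, on both duplicate plates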
HEK293 MPD ctr 2-2 = second check of TRPC6 modulator effects in parental HEK293 cells; actives 14% (n = 2,400); membrane potential dye fluorescence; after compound, maximal acetylcholine stimulation; inhibition, % at 10 µM; shares compounds with TRPC6 inh;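 active = membrane potential signal drops by more than 5 SD from the mean control signal, in both duplicate plates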;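 also: plate controls were acetylcholine ECmax control wells for no effect and buffer only wells for full effect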
TRPC4/MOR mod = TRPC4 modulation by TRPC6 hit compounds, confirmation, selectivity assay for TRPC6 modulator project, cell-based, HEK293 TRPC4/mu-opioid, membrane potential dye, mouse | percent change from control (negative = decrease, positive = increase), % at 10 µM | shares compounds with TRPC6 inh | membrane potential fluorescence | actives 69% (n = 2,400) | AID 488927, 2010;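 active = membrane potential signal moved up or down beyond 5 SD of buffer control wells, in both duplicate plates, actives on both sides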;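 also: plate controls were assay buffer wells for no effect and DAMGO maximal-effect wells for full effect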
TRPC4 ctr inh 2 = second selectivity test of TRPC6 modulators against mouse TRPC4 | shares compounds with TRPC6 inh | HEK293 TRPC4/mu-opioid, membrane potential dye fluorescence; stimulated with maximal-effect DAMGO | inhibition, % at 10 µM | actives 55% (n = 2,400) | AID 488928;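 active = drop in membrane potential signal beyond 5 SD of the control wells in both duplicate plates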;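 also: TRPC4 counter screen for TRPC6 hits run under conditions tuned for TRPC6 not TRPC4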
TRPC6 inh conf = mouse TRPC6 channel inhibitors, confirmation, HEK293 cells, membrane potential dye, duplicate | inhibition, % at 10 µM | actives 43% (n = 3,300) | AID 488960, 2010 | shares compounds with TRPC6 inh | ACh-evoked depolarization;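 active = fluorescence ratio falls more than 5 SD below the full-stimulation control mean, in both duplicate runs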;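 also: integrated fluorescence ratio of peak minus minimum over baseline after agonist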
TRPC6 act confirm = mouse TRPC6 channel activators, confirmation, HEK293 cells, membrane potential dye, duplicate; shares compounds with TRPC6 inh; HEK293-TRPC6 membrane potential dye fluorescence, FDSS; activation, % at 10 µM; actives 11% (n = 2,800); AID 488961, 2010;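 active = ratio signal rise beyond 5 SD above unstimulated control wells' mean, seen in both duplicate runs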;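 also: plate controls were buffer EC0 wells for no effect and acetylcholine ECmax response for full effect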
* marks the source's active call; other numbers are inactive results; i = inactive; x = not tested or not shown.

SMILES	TRPC4 block	TRPC4 PAM	TRPC6 inh	TRPC6 activator	TRPC4 agonist	TRPC4 spec 2	TRPC4 spec	HEK293 MPD ctr 2-1	HEK293 MPD ctr-1	TRPC6 inh conf	TRPC6 act confirm	others
COc1ccc(CNC(=O)C2=CC(c3ccc(OC)c(OC)c3)=NS(=O)(=O)N2C)cc1	i	i	i	i	i	x	x	x	x	x	x
COc1ccc(C)cc1NC(=O)C(NCC(O)c1ccccc1)c1ccccc1 (stereo unspecified)	i	i	i	i	i	x	x	x	x	x	x
Cc1cc(-n2cccn2)ccc1CN1CCN(C2CCCC2)C(CCO)C1 (stereo unspecified)	i	i	-9.67*	i	i	i	8.4%*	19.5%*	9.2%*	62.5%*	x
Cc1cc(NCCO)c2ccccc2n1	i	i	i	i	i	x	x	x	x	x	x
Cc1nnc(Nc2ccc3c(c2)ncn3C)c2ccccc12	i	i	-9.52*	i	i	i	-24.3%*	-7.0%*	-323.5%*	56.2%*	i
CSc1cccc(NC(=S)N(CCCN2CCCC(C)C2)Cc2cccs2)c1 (stereo unspecified)	i	i	-8.05*	i	i	48.5%*	2.2%*	i	3.1%*	56.0%*	i
COc1ccc2c(c1)c(C(=O)CN1CCN(Cc3ccccc3)CC1)c(C)n2C	i	i	-5.34*	i	i	x	x	x	x	i	i	HEK293 MPD ctr-2=i;HEK293 MPD ctr 2-2=i;TRPC4/MOR mod=-14.5%*;TRPC4 ctr inh 2=59.5%*
CCOc1ccc(-n2c(-c3ccc(Cl)cc3)c[n+]3c2SCC3)cc1	-6*	i	-7.35*	i	i	x	x	x	x	42.5%*	i	HEK293 MPD ctr-2=-71.0%*;HEK293 MPD ctr 2-2=80.0%*;TRPC4/MOR mod=i;TRPC4 ctr inh 2=35.5%*
Cc1c(OCC(=O)NCCCN2CCCC2=O)ccc2c3c(c(=O)oc12)CCC3	i	i	-6.13*	i	i	x	x	x	x	i	i	HEK293 MPD ctr-2=-105.0%*;HEK293 MPD ctr 2-2=i;TRPC4/MOR mod=-19.0%*;TRPC4 ctr inh 2=i
Cc1nnc(Nc2ccc(C(=O)NCCO)cc2)c2ccccc12	i	i	i	i	i	x	x	x	x	x	x
COc1cc2[nH]c(=O)n3nc(-c4ccccc4)nc3c2cc1OC	i	i	i	i	i	x	x	x	x	x	x
COc1cc(Cl)c(C)cc1NC(=O)COC(=O)c1cc[n+]([O-])cc1	i	i	i	i	i	x	x	x	x	x	x
CC1=NN(c2ccccc2)C(=O)/C1=C\c1c(C)[nH]n(-c2ccccc2)c1=O	i	i	i	i	i	x	x	x	x	x	x
Clc1ccc(-[n+]2c(-c3cccc(Br)c3)[nH]c3nc4ccccc4nc32)cc1	i	i	-5.06*	i	i	x	x	x	x	i	i	HEK293 MPD ctr-2=i;HEK293 MPD ctr 2-2=i;TRPC4/MOR mod=i;TRPC4 ctr inh 2=37.5%*
O=C(C[n+]1cc2ccccc2c2ccccc21)c1ccccc1	-7*	i	-9.85*	i	49*	33.0%*	0.9%*	i	-486.0%*	i	i
CCCCCNc1nc2sc3c(c2c(=O)n1-c1cccc(Cl)c1)CCN(C)C3	i	i	-5.45*	i	i	x	x	x	x	45.0%*	i	HEK293 MPD ctr-2=i;HEK293 MPD ctr 2-2=i;TRPC4/MOR mod=i;TRPC4 ctr inh 2=68.5%*
COc1cccc(N2CCc3c(C)nc4ccc(Cl)cc4c32)c1	i	i	-6.21*	i	i	x	x	x	x	62.0%*	i	HEK293 MPD ctr-2=i;HEK293 MPD ctr 2-2=58.0%*;TRPC4/MOR mod=i;TRPC4 ctr inh 2=88.5%*
CCS(=O)(=O)N1CCN(c2ccc([N+](=O)[O-])c(NC(C)c3ccccc3)c2)CC1 (stereo unspecified)	i	i	i	i	i	x	x	x	x	x	x
CCOC(=O)C(=O)Nc1ccccc1C(=O)NCc1ccccc1	i	i	i	i	i	x	x	x	x	x	x
O=C1COc2ccc(C(=O)COc3ccc([N+](=O)[O-])cc3)cc2N1	i	i	i	i	i	x	x	x	x	x	x
COC(=O)c1ccccc1NC(=O)CN1CCN(Cc2ccccc2)CC1	i	i	i	14.6*	i	x	x	x	x	i	142.0%*	HEK293 MPD ctr-2=384.5%*;HEK293 MPD ctr 2-2=i;TRPC4/MOR mod=60.5%*;TRPC4 ctr inh 2=40.0%*
Cc1[nH]n(-c2ccccc2)c(=O)c1/C=N/NC(=O)c1ccc(O)cc1O	i	i	i	i	i	x	x	x	x	x	x
CCN(CC)C(=O)NC1CC2CCCC(C1)N2Cc1ccccc1 (stereo unspecified)	i	i	i	i	i	x	x	x	x	x	x
CC(C)NC(=O)c1cc2ccccc2o1	i	i	i	i	i	x	x	x	x	x	x

Compound activity deposited in PubChem by Johns Hopkins Ion Channel Center.
